Measured values: ChEMBL document CHEMBL2086264
≈ marks a conversion by molar mass, not a printed value. Calls of active or inactive are those of the source. The calls are words filed in the database; no cut-off is given here.

Experiments:
[1] = tested on: Staphylococcus aureus subsp. aureus RN4220; assay: Inhibition of PlsY-mediated lipid synthesis in Staphylococcus aureus RN4220 harboring gpsA mutant assessed as increase in [14C]-labeled free fatty acid level
[2] = tested on: Staphylococcus aureus subsp. aureus RN4220; assay: Inhibition of PlsY in Staphylococcus aureus RN4220 harboring gpsA mutant assessed as Fab4-mediated fatty acid chain elongation measured as 20C fatty acid level at 25 uM after 2.5 hrs by mass spectrophotometry; parameters: scale not given: the % may be the effect or the level left
Method in brief: (§1)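 RN4220 grown in Luria-Bertani broth at 37°C with 225 rpm shaking to OD600 0.5. 50 mL cultures treated for 2.5 h alongside a DMSO control. Lipids extracted by Bligh–Dyer and fatty acids analyzed by gas chromatography. Weight percent, mean of duplicates; not detected means <1%.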

Staphylococcus aureus [3] = assay: Growth inhibition of Staphylococcus aureus RN4220 harboring gpsA mutant at >= 25 uM measured over 2 hrs by spectrophotometry; type: functional, organism-based
[4] = tested on: Staphylococcus aureus subsp. aureus RN4220; assay: Inhibition of PlsY in Staphylococcus aureus RN4220 harboring gpsA mutant assessed as Fab4-mediated fatty acid chain elongation measured as 16C fatty acid level at 50 uM after 2.5 hrs by mass spectrophotometry; parameters: scale not given: the % may be the effect or the level left; method in brief: as §1
Bacillus anthracis [5] = assay: Antibacterial activity against Bacillus anthracis after overnight incubation by microbroth dilution assay; type: functional
Bacillus subtilis = assay: Antibacterial activity against Bacillus subtilis ATCC 23857 after overnight incubation by microbroth dilution assay; type: functional
Method in brief: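 CLSI M7A7 microbroth dilution in Mueller-Hinton broth; S. pneumoniae broth given 5% lysed horse blood. DMSO stocks of 10 mg/mL; twofold dilutions to final 200–0.0125 µg/mL. Mid-log inoculum (OD600 0.5) diluted to final OD600 0.0005 (~10^5 CFU/mL). Overnight at 37°C; MIC is the lowest concentration inhibiting 90% of visible growth.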

[6] = tested on: Staphylococcus aureus subsp. aureus RN4220; assay: Inhibition of PlsY in Staphylococcus aureus RN4220 harboring gpsA mutant assessed as Fab4-mediated fatty acid chain elongation measured as 18C fatty acid level at 50 uM after 2.5 hrs by mass spectrophotometry; parameters: scale not given: the % may be the effect or the level left; method in brief: as §1
[7] = tested on: Staphylococcus aureus subsp. aureus RN4220; assay: Inhibition of PlsY-mediated lipid synthesis in Staphylococcus aureus RN4220 assessed as inhibition of [14C]acetate incorporation into membrane phospholipids incubated for 15 mins prior to [14C]acetate addition measured after 30 mins by scintillation counting
Method in brief: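 Cultures grown from OD600 0.1 to 0.5, split into 10 mL aliquots, exposed to inhibitor or DMSO control for 15 min, then pulsed with [14C]acetate (10 µCi) for 30 min. Cells washed 4× in PBS, lipids extracted by Bligh and Dyer, counted by scintillation and normalized to OD600. Duplicates, mean with standard error.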

[8] = tested on: Staphylococcus aureus subsp. aureus RN4220; assay: Inhibition of PlsY in Staphylococcus aureus RN4220 harboring gpsA mutant assessed as Fab4-mediated fatty acid chain elongation measured as 17C fatty acid level at 50 uM after 2.5 hrs by mass spectrophotometry; parameters: scale not given: the % may be the effect or the level left; method in brief: as §1
Bacillus anthracis [9] = assay: Growth inhibition of Bacillus anthracis sterne at 5 uM measured immediately post-compound addition; type: functional, organism-based
Bacillus anthracis [10] = assay: Inhibition of DNA synthesis in Bacillus anthracis sterne assessed as Inhibition of [3H]thymidine incorporation into DNA incubated for 15 mins prior to [3H]thymidine addition measured after 30 mins by scintillation counting; type: functional, organism-based
[11] = tested on: Staphylococcus aureus subsp. aureus RN4220; assay: Inhibition of PlsY in Staphylococcus aureus RN4220 harboring gpsA mutant assessed as Fab4-mediated fatty acid chain elongation measured as 15C fatty acid level at 25 uM after 2.5 hrs by mass spectrophotometry; parameters: scale not given: the % may be the effect or the level left; method in brief: as §1
Staphylococcus aureus [12] = assay: Growth inhibition of Staphylococcus aureus RN4220 harboring gpsA mutant at 6.25 to 100 uM measured immediately by spectrophotometry; type: functional, organism-based
[13] = tested on: Staphylococcus aureus subsp. aureus RN4220; assay: Inhibition of PlsY in Staphylococcus aureus RN4220 harboring gpsA mutant assessed as Fab4-mediated fatty acid chain elongation measured as 18C fatty acid level at 25 uM after 2.5 hrs by mass spectrophotometry; parameters: scale not given: the % may be the effect or the level left; method in brief: as §1
Enterococcus faecalis = assay: Antibacterial activity against Enterococcus faecalis ATCC 33186 after overnight incubation by microbroth dilution assay; type: functional
Method in brief: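 CLSI microbroth dilution in Mueller-Hinton broth; compounds dissolved in DMSO, twofold serial dilutions giving final 200–0.0125 µg/mL. Inoculum from single colony grown at 37°C to mid-log (OD600 0.5), diluted to final OD600 0.0005 (~10^5 CFU/mL). Incubated overnight at 37°C; MIC = lowest concentration inhibiting 90% of visible growth.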

For `O=C(CCCCCCCc1ccccc1)NS(=O)(=O)Oc1ccccc1`, the inhibition [1] was “Active”, the Activity [2] was 9% and the “growth inhibition (GI)” value (Staphylococcus aureus [3]) was “Active”. The Activity [4] was 6%, the MIC90 (Bacillus anthracis [5]) was 6.25 µg/mL (≈ 16.6 µM) and the MIC90 (Bacillus subtilis) was > 200 µg/mL. The Activity [6] was 12%, the inhibition [7] was “Dose-dependent effect” and the Activity [8] was 8%. The “growth inhibition (GI)” value (Bacillus anthracis [9]) was “Active”, the inhibition (Bacillus anthracis [10]) was “Active” and the Activity [11] was 37%. The “growth inhibition (GI)” value (Staphylococcus aureus [12]) was “inactive”, the Activity [13] was 9% and the MIC90 (Enterococcus faecalis) was 100 µg/mL (≈ 266 µM).
